# MT stabilize HCS – microtubule stabilizers in HeLa cells. 200,000 compounds, 0.83% hits. HeLa tubulin immunostaining HCS, 24 h; share of cells brighter than vehicle mean+2SD. % tubulin-high responders, % at 10 µM;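 active = plate Z-score above 3 for both tubulin-high and condensed-nucleus cell shares, with cell loss under 80%, at 10 µM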;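 note: anti alpha tubulin signal scored within the nucleus-defined area of each cell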
# Dynein transport – blocks dynein driven cargo transport along microtubules. 220,000 compounds, 0.47% hits. 3617.4 mouse cells, GR-EGFP nuclear translocation imaging; test concentration mostly 20 µM; stimulated with dexamethasone, 1 µM; active compounds read low. z-score, hits read low. AID 1381;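 active = plate z-score of nuclear minus cytoplasmic receptor signal below a set negative limit, without overly bright fluorescence or cell loss, cut at about -3.5 in these data, passing the limit was not always enough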;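 note: z-score of nuclear minus cytoplasmic ring GR-EGFP intensity difference per well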
#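 Also added – dexamethasone, 1.0 µM final · Buffer or medium – tet-free, stripped-serum medium · Schedule – induction 48 h, compound 1 h, agonist 30 min · Detection – formaldehyde fixation, Hoechst nuclear stain, 10x automated fluorescence imaging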
# b-catenin transl – alters nuclear translocation of beta-catenin in HeLa cells. AID 1665. nuclear translocation activity, % at 5 µM. 190,000 compounds, 0.3% hits. immunofluorescence imaging;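 active = nuclear translocation activity above 50% at 5 µM, with a well cell count of 50 or more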;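 note: per-cell ratio of nuclear to cytoplasmic median beta-catenin stain intensity; plate controls were DMSO negative control for no effect and GSK-3 inhibitor IX positive control for full effect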
#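 test system = HeLa cells, endogenous beta-catenin | dosing = single 5 µM dose plus 0.02–20 µM confirmation series | times = compound treatment 24 h, 37°C, 5% CO2 | technique = beta-catenin immunofluorescence imaging with DAPI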
# Lmaj promast – inhibitors of Leishmania major promastigote growth; Leishmania major promastigotes, resazurin fluorescence viability; inhibition, % at 10 µM; 200,000 compounds, 9% hits; AID 1063; in the data active = inhibition above about 50%;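 note: promastigotes grown with compound for 44 hours at 28 °C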
# HSV replic up – HSV replication enhancement; 220,000 compounds, 0.005% hits; AID 1956; HSV replication augmentation in cells, fold increase; maximum fold increase; in the data active = maximum fold increase above about 1.5; tested in PC3 cells
# * hit, by the source's call; i = inactive; nt = no result shown. Sampled rows, rich in hits. Any-hit rate of the full collection: about 8.9%.
SMILES,MT stabilize HCS,Dynein transport,b-catenin transl,Lmaj promast,HSV replic up
C=CC[n+]1c(-c2ccccc2)csc1NC(C)(C)C,3,0.97,1,3,i
CCOC(=O)C(C)N1C(=O)S/C(=C/c2cc(C)n(-c3ccccn3)c2C)C1=O (stereo not given),1,-0.97,-2,6,i
CC(C)(C)c1ccccc1NC(=O)Cn1c(=O)cnc2ccccc21,2,0.18,-4,55*,i
COc1cc(NC(=S)N2CCN(C/C=C/c3ccccc3)CC2)cc(OC)c1,2,0.2,5,41,i
O=C(c1ccc(F)cc1)N1C2CCC1CC(O)(c1ccccc1F)C2 (stereo not given),4,-0.29,-1,5,i
c1ccc(Cn2c(-c3ccccc3)nc3nc4ccccc4nc32)cc1,2,0.44,-2,84*,i
Cc1cc(C(=O)Nc2ccc(S(=O)(=O)N3CCCC3)cc2)cs1,2,0.074,-1,73*,i
Cc1c(NC(=S)NC(=O)c2cc3ccccc3o2)c(=O)n(-c2ccccc2)n1C,4,-0.11,-1,53*,i
C=CCn1c(O)c(N=NC(=S)Nc2ccccc2F)c2ccccc21,4,0.66,0,96*,i
CCOc1ccc(C(=O)NC(=S)N(Cc2ccccc2)Cc2ccccc2)cc1,2,1.4,0,57*,i
NS(=O)(=O)c1ccc(Oc2ccc(S(N)(=O)=O)cc2)cc1,3,1.3,-3,-4,i
Cc1noc(C)c1C(=O)N1CCN(Cc2ccc3c(c2)OCO3)CC1,2,-0.54,-2,-4,i
CCCOc1ccccc1N/C(N)=N/c1nc(C)cc(C)n1,1,-0.28,1,90*,i
CCOC(=O)N1CCC(NC(=O)CNS(=O)(=O)c2ccc(Br)s2)CC1,20*,-0.028,3,-5,i
Cn1c(=O)c(=O)n(C)c2cc(S(=O)(=O)Nc3ccc4c(c3)OCCO4)ccc21,3,-0.5,0,64*,i
CC(=O)Nc1ccc2nc(C)n(Cc3ccc(Cl)cc3)c(=O)c2c1,3,1.9,-2,78*,i
Cc1ccc(C(=O)Nc2ccc(S(=O)(=O)N3CCCC3)cc2)s1,3,-0.34,4,8,i
CCOC(=O)c1ccc(Nc2nc(=O)c3cccnc3s2)cc1,2,-0.18,4,-11,i
S=C1SCN(Cc2ccccn2)CN1Cc1ccco1,10,-2.1,5,80*,i
O=C(CNC(=O)c1ccc(S(=O)(=O)N2CCCC2)cc1)N/N=C/c1ccc(Cl)cc1Cl,19,1.5,-2,69*,i
CCOc1ccccc1OCCN1CCC(Cc2ccccc2)CC1,3,-0.66,0,99*,i
CCC(C)c1ccccc1OCCn1ccnc1 (stereo not given),2,-0.27,2,69*,i
Cc1ccc(NC(=S)N(Cc2cccs2)Cc2cc3cc(C)ccc3[nH]c2=O)cc1,1,-0.28,0,79*,nt
Cc1ccccc1C(=O)N1CCN(c2ccc(NC(=O)c3ccco3)cc2Cl)CC1,3,-0.2,nt,99*,i
COc1ccc(OCC(=O)Nc2cc(-c3nn(C)c(=O)c4ccccc34)ccc2OC)cc1,2,-0.087,1,8,i
SMILES,MT stabilize HCS,Dynein transport,b-catenin transl,Lmaj promast,HSV replic up
O=C(CN1CCOCC1)N1CCN(S(=O)(=O)c2ccccc2)C1c1ccccc1 (stereo not given),3,-0.92,0,1,i
CC(=O)c1cccc(CN2CCN(CCc3ccccc3)C(CCO)C2)c1 (stereo not given),2,2.4,0,68*,i
COCCNC(=O)c1cccc(C)c1[N+](=O)[O-],4,0.91,-1,-6,i
CS(=O)(=O)N1CCc2cc(-c3csc(NC(=O)Cc4cccs4)n3)ccc21,5,0.21,2,40,i
Cc1ccccc1N=C1SC(CC(=O)Nc2ccc3ccccc3c2)C(=O)N1Cc1ccccn1 (stereo not given),2,-0.14,6,98*,i
O=C(NC(c1ccc(Cl)cc1)c1cc(Cl)c2cccnc2c1O)c1cccnc1 (stereo not given),3,0.82,-1,99*,i
CCOC(=O)c1sc2nc(CSc3ccccc3)nc(N3CCC(C(N)=O)CC3)c2c1C,2,-0.32,0,27,i
COCCN1Cc2cccc(C(=O)N3CCN(c4ccccc4)CC3)c2C1=O,2,0.84,nt,-2,i
Cc1cc2c(cc1C)C(c1cccc([N+](=O)[O-])c1)CC(=O)N2 (stereo not given),2,-0.34,nt,53*,i
CC(C)NC(=O)c1cccc(Cn2cc(Cl)cn2)c1,2,-0.25,0,-11,i
Cc1ccc(C)c(NC(=O)c2ccccn2)c1,2,-0.99,-1,-3,i
COCCOC(=O)c1c(C)oc2ccc(NS(=O)(=O)c3ccccc3)cc12,4,-1.5,3,8,i
COC(=O)c1ccc2nc(C)c(C)nc2c1,2,-0.44,0,-4,i
CN(C)c1ccc2c(c1)OC(N)=C(C#N)C2c1cccc(F)c1 (stereo not given),8,0.003,99*,6,nt
O=C(NC1CC1)C1=C[C@H](c2csc3ccccc23)C[C@H](OCCCCO)O1,4,-0.47,-3,85*,i
CCOC(=O)CNC(=O)CSc1nnc(-c2ccccc2)n1Cc1ccco1,2,-0.31,4,-7,i
CC1CCN(CCC(=O)Nc2ccc(Cl)cc2)CC1,3,-1.2,0,4,i
O=C(c1ccc([N+](=O)[O-])o1)N1CCc2ccccc2C1,nt,-0.27,0,nt,i
Cc1ccnc(NS(=O)(=O)c2ccc(Cl)nc2)c1,nt,0.57,5,nt,i
CCN(Cc1ccncc1)Cc1nc(-c2ccc(C(=O)OC)cc2)no1,3,0.9,0,48,i
COC(=O)C(CCSC)NC(=O)C(NC(=O)C1CCC(C)CC1)C(C)C (stereo not given),3,1.2,2,69*,i
CCCCOC(=O)c1ccc(NC(=O)C(=O)NCc2cccnc2)cc1,2,-0.6,0,11,i
Cc1nc2cccc(C(=O)Oc3ccc([N+](=O)[O-])cc3)c2o1,2,0.14,0,-2,i
COCC(=O)NC1CCN(S(=O)(=O)c2ccc(C(=O)O)cc2)CC1,4,-0.012,-1,-5,i
CCCCc1nc2sc3c(SCCN(C)C)ncnc3c2c2c1CCC2,nt,1.3,4,nt,i
COc1ccc(C(=O)NC(=S)NNC(=O)c2ccc(NC(=O)C(C)C)cc2)cc1,2,-0.36,-1,71*,i
N#Cc1ccccc1CSc1nc2ncc(Br)cc2[nH]1,5,0.012,1,-8,i
CCn1cc(/C=N/NC(=O)c2cc3c(ccc4ccccc43)o2)c2ccccc21,41*,1.9,-2,100*,i
CC[n+]1c(/C=C/c2c[nH]c3ccccc23)ccc2cc(C)ccc21,80*,-1.1,37,100*,nt
C/C(=N\NC(=S)Nc1cccc(C)c1)c1cc2ccccc2o1,9,1.8,-4,90*,i

# Screening results: PubChem BioAssay, several laboratories
